Source: ChEMBL document CHEMBL2010670, “Discovery of a clinical stage multi-kinase inhibitor sodium (E)-2-{2-methoxy-5-[(2',4',6'-trimethoxystyrylsulfonyl)methyl]phenylamino}acetate (ON 01910.Na): synthesis, structure-activity relationship, and biological activity” (J Med Chem, 2011)
pIC50: −log10 of the molar value.

Experiments:
[1] = Cytotoxicity against human HCC1428 cells after 96 hrs by trypan blue exclusion assay; type: functional, cell-based; conditions: HCC1428, 96 h
How it was run: (§1)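 Cells grown in DMEM or RPMI with 10% FBS and penicillin-streptomycin, seeded at 1.0 × 10⁵ cells/mL/well in 6-well dishes. Compound added at a range of concentrations 24 h after seeding. Viable cells counted by trypan blue exclusion from duplicate wells after 96 h of exposure; dose-response end point.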

HFL1 [2] = test: Induction of apoptosis in human HFL1 cells assessed as PARP1 cleavage at 0.25 to 5 uM after 48 hrs by Western blot analysis; type: cell-based; conditions: hfl1, 48 h
How it was run: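 DU145 or HFL-1 cells plated at 3.0 × 10⁶ per […], treated 24 h later with DMSO or compound for 48 h. Frozen pellets lysed in 1% NP40/PBS with protease inhibitors. Equal protein run on 10% SDS-PAGE, transferred to nitrocellulose, probed with anti-PARP antibody, ECL detection.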

SK-BR-3 = test: Cytotoxicity against human SKBR3 cells after 96 hrs by trypan blue exclusion assay; type: functional, cell-based; conditions: SK-BR-3, 96 h
How it was run: (§2)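 Cells grown in DMEM or RPMI with 10% FBS and 1 unit/mL penicillin-streptomycin, seeded at 1.0 × 10⁵ cells/mL/well in 6-well dishes; compound added 24 h later at various concentrations. After 96 h of treatment, viable cells counted by trypan blue exclusion in duplicate wells; dose-response end point.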

HEL = test: Cytotoxicity against human HEL cells after 96 hrs by trypan blue exclusion assay; type: functional, cell-based; how it was run: as §1
[3] = Cytotoxicity against human RF1 cells after 96 hrs by trypan blue exclusion assay; type: functional, cell-based; conditions: RF1, 96 h; how it was run: as §2
PANC-1 = test: Cytotoxicity against human PANC1 cells after 96 hrs by trypan blue exclusion assay; type: functional, cell-based; conditions: PANC-1, 96 h; how it was run: as §1
MDA-MB-157 = test: Cytotoxicity against human MDA-MB-157 cells after 96 hrs by trypan blue exclusion assay; type: functional, cell-based; conditions: MDA-MB-157, 96 h; how it was run: as §1
[4] = Cytotoxicity against human COLO320 cells after 96 hrs by trypan blue exclusion assay; type: functional, cell-based; conditions: COLO 320, 96 h; how it was run: as §1
[5] = Cytotoxicity against human KG1a cells after 96 hrs by trypan blue exclusion assay; type: functional, cell-based; conditions: KG-1a; how it was run: as §1
BT-20 = test: Antitumor activity in human BT20 cells xenografted in NCR-nu/nu, Taconic mouse assessed as decrease in tumor volume at 200 mg/kg, ip administered every other day for 22 days relative to control; type: functional; conditions: route intraperitoneal
How it was run: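 Female athymic NCR-nu/nu mice received 0.5–1.0 x10⁷ BT20 cells subcutaneously in the hind leg. Dosing began about 14 days later, with tumors near 70 mm³. Groups of N=9 got 200 mg/kg in PBS or PBS vehicle, Q2D x 20. Two tumor dimensions were measured by caliper three times weekly, and V = L×S²×π/6. Body weight and toxicity signs were tracked. Group means ±SEM.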

MOLT-4 = test: Cytotoxicity against human MOLT4 cells after 96 hrs by trypan blue exclusion assay; type: functional, cell-based; conditions: MOLT-4, 96 h; how it was run: as §1
[6] = Cytotoxicity against human Z138C cells after 96 hrs by trypan blue exclusion assay; type: functional, cell-based; how it was run: as §2
HeLa = test: Cytotoxicity against human HeLa cells after 96 hrs by trypan blue exclusion assay; type: functional, cell-based; how it was run: as §1
MIA PaCa-2 = test: Cytotoxicity against human MIAPaCa2 cells after 96 hrs by trypan blue exclusion assay; type: functional, cell-based; conditions: MIA PaCa-2, 96 h; how it was run: as §1
[7] = Cytotoxicity against human MES-SA cells assessed as cell viability after 96 hrs by trypan blue exclusion; type: functional, cell-based; how it was run: as §1
HCT-116 = test: Cytotoxicity against human HCT116 cells after 96 hrs by trypan blue exclusion assay; type: functional, cell-based; conditions: HCT-116, 96 h; how it was run: as §1
[8] = Cytotoxicity against human […] cells after 96 hrs by trypan blue exclusion assay; type: functional, cell-based; how it was run: as §2
LP-1 = test: Cytotoxicity against human LP-1 cells after 96 hrs by trypan blue exclusion assay; type: functional, cell-based; conditions: LP-1, 96 h; how it was run: as §1
NCI-H417 = test: Cytotoxicity against human NCI-N417 cells after 96 hrs by trypan blue exclusion assay; type: functional, cell-based; conditions: NCI-H417, 96 h; how it was run: as §1
AGS = test: Cytotoxicity against human AGS cells after 96 hrs by trypan blue exclusion assay; type: functional, cell-based; how it was run: as §1
[9] = Cytotoxicity against human 451LU cells after 96 hrs by trypan blue exclusion assay; type: functional, cell-based; how it was run: as §1
[10] = Cytotoxicity against human WM1341D cells after 96 hrs by trypan blue exclusion assay; type: functional, cell-based; how it was run: as §2
U-266 = test: Cytotoxicity against human U266 cells after 96 hrs by trypan blue exclusion assay; type: functional, cell-based; conditions: U-266, 96 h; how it was run: as §2
HCC70 = test: Cytotoxicity against human HCC70 cells after 96 hrs by trypan blue exclusion assay; type: functional, cell-based; conditions: HCC70, 96 h; how it was run: as §1
COLO 205 = test: Cytotoxicity against human COLO205 cells after 96 hrs by trypan blue exclusion assay; type: functional, cell-based; conditions: COLO 205, 96 h; how it was run: as §1
PC-3 = test: Cytotoxicity against human PC3 cells after 96 hrs by trypan blue exclusion assay; type: functional, cell-based; conditions: PC-3, 96 h; how it was run: as §1
HFL1 [11] = test: Cell cycle arrest in human HFL1 cells assessed as accumulation at G1 phase at 0.1 to 1 uM after 24 hrs by propidium iodide staining-based flow cytometric analysis; type: ADME; conditions: hfl1, 24 h
How it was run: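 DMEM with 10% FBS; 1.0 × 10⁶ cells/dish, treated 24 h after plating and harvested 24 h after treatment. Trypsinized cells were pooled with floating cells, PBS-washed and fixed in ice-cold 70% ethanol for ≥24 h. Cells were stained with propidium iodide plus RNase A for 30 min at 37 °C. DNA content was read by flow cytometry with cell-cycle modelling.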

OVCAR-3 = test: Cytotoxicity against human OVCAR3 cells after 96 hrs by trypan blue exclusion assay; type: functional, cell-based; conditions: OVCAR-3, 96 h; how it was run: as §1
NCI-H187 = test: Cytotoxicity against human NCI-H187 cells after 96 hrs by trypan blue exclusion assay; type: functional, cell-based; conditions: NCI-H187, 96 h; how it was run: as §1
HL-60 = test: Cytotoxicity against human HL60 cells after 96 hrs by trypan blue exclusion assay; type: functional, cell-based; conditions: HL-60, 96 h; how it was run: as §1

COc1cc(OC)c(/C=C/S(=O)(=O)Cc2ccc(OC)c(NCC(=O)[O-])c2)c(OC)c1.[Na+] [RIGOSERTIB SODIUM]
pIC50 [1]: 7.22
Activity (HFL1 [2]): Non-toxic
pIC50 (SK-BR-3): 7.12
pIC50 (HEL): 7.30
pIC50 [3]: 7.30
pIC50 (PANC-1): 7.40
pIC50 (MDA-MB-157): 7.12
pIC50 [4]: 7.22
pIC50 [5]: 7.52
fold change (FC) (BT-20): 2.5
pIC50 (MOLT-4): 7.40
pIC50 [6]: 7.12
pIC50 (HeLa): 7.00
pIC50 (MIA PaCa-2): 7.30
pIC50 [7]: 7.00
pIC50 (HCT-116): 7.12
pIC50 [8]: 8.00
pIC50 (LP-1): 7.52
pIC50 (NCI-H417): 7.10
pIC50 (AGS): 7.10
pIC50 [9]: 7.60
pIC50 [10]: 7.00
pIC50 (U-266): 7.60
pIC50 (HCC70): 7.12
pIC50 (COLO 205): 6.82
pIC50 (PC-3): 6.82
Activity (HFL1 [11]): Toxic
pIC50 (OVCAR-3): 7.12
pIC50 (NCI-H187): 7.10
pIC50 (HL-60): 7.70
